Assay results reported in ChEMBL document CHEMBL1124898, “Novel agents effective against solid tumors: the diarylsulfonylureas. Synthesis, activities, and analysis of quantitative structure-activity relationships” (J Med Chem, 1990).
≈ marks a conversion by molar mass, not a printed value.

How the values were obtained:
[1] = tested on: CCRF-CEM; assay: Concentration required to inhibit growth of CCRF-CEM cells in culture for 72 hr to 50% of control growth; assay type: functional, cell-based; details: Homo sapiens
[2] = Antitumor activity in vivo against the 6C3HED lymphosarcoma dosed for 8 days at 100 mg/kg; details: Mus musculus, 192 h
[3] = tested on: Colon 26; assay: Antitumor activity in vivo expressed as percent of inhibition in C-26-colon carcinoma cell line; assay type: functional, Mus musculus
Outline: (§1)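 Tumor fragments (about 1–2 mm) implanted sc via trochar into a subaxillary site of syngeneic mice (C3H, C57BL/6, Balb/C or DBA/2) or Holtz rats. Groups were 7–10 randomized animals. Compound was suspended in 2.5% Emulphor in 0.9% saline and given orally by gavage or ip, usually from the day after implantation. Tumor volume versus untreated controls was measured one day after the final dose and reported as % inhibition. Scoring bands: +++ 95–100%, ++ 80–94%.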

[4] = tested on: L1210; assay: Antitumor activity in vivo and the activity was determined as percent increase in life span determined against L1210V-lymphocytic leukemia tumor cell lines; assay type: functional, Mus musculus
Outline: (§2)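 The ascites tumor inoculum of 1 × 10^6 cells was given ip to DBA/2 mice, and treatment started the next day. Compound was suspended in 2.5% Emulphor in 0.9% saline. Groups had 7–10 animals. %ILS = (MDD treated − MDD control)/MDD control × 100. Deaths before the control median day of death were counted as toxic. Values are optimal from at least two experiments.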

[5] = tested on: Lewis lung carcinoma cell line; assay: Antitumor activity in vivo expressed as percent of inhibition in Lewis-lung carcinoma cell line; assay type: functional, Mus musculus; outline: as §1
[6] = tested on: P388; assay: Antitumor activity in vivo and the activity was determined as percent increase in life span determined against P388-lymphocytic leukemia tumor cell lines; assay type: functional, Mus musculus; outline: as §2
[7] = tested on: 6C3HED; assay: Antitumor activity in vivo expressed as percent of inhibition in 6C3HED-lymphosarcoma tumor cell line; assay type: functional, Mus musculus; outline: as §1
[8] = Antitumor activity in vivo against the 6C3HED lymphosarcoma, dosed for 8 days at 300 mg/kg; details: Mus musculus, 192 h
[9] = tested on: C3H; assay: Antitumor activity in vivo expressed as percent of inhibition in C3H-mammary adenocarcinoma cell line; assay type: functional, Mus musculus; outline: as §1
[10] = tested on: B16; assay: Antitumor activity in vivo expressed as percent of inhibition in B-16-melanoma […] cell line; assay type: functional, Mus musculus; outline: as §1
[11] = tested on: P1534J; assay: Antitumor activity in vivo expressed as percent of inhibition in P1534J-lymphatic leukemia cell line; assay type: functional, Mus musculus
[12] = tested on: CA-755; assay: Antitumor activity in vivo expressed as percent of inhibition in CA-755-mammary adenocarcinoma tumor cell line; assay type: functional, Mus musculus; outline: as §1
[13] = tested on: Rattus norvegicus; assay: (§3) Antitumor activity in vivo expressed as percent of inhibition in Yoshida-sarcoma (rat) cell line; assay type: functional; outline: as §1
[14] = tested on: X5563; assay: Antitumor activity in vivo expressed as percent of inhibition in X5563-plasma cell myeloma cell line; assay type: functional, Mus musculus; outline: as §1
[15] = tested on: M-5 (Mus musculus); assay: Antitumor activity in vivo expressed as percent of inhibition in M-5-ovarian carcinoma cell line
[16] = Antitumor activity in vivo against the 6C3HED lymphosarcoma dosed for 10 days at 1600 mg/kg (intraperitoneal dosing for 8 days); assay type: functional; details: Mus musculus, ip
Outline: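 Solid tumor fragments of about 1–2 mm were implanted sc by trochar into the subaxillary site of syngeneic mice. Treatment began the day after implantation. Compound was suspended in 2.5% Emulphor in 0.9% saline and given ip. Groups had 7–10 randomized animals. Percent inhibition of growth was scored from tumor volume versus controls one day after the final dose.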

[17] = Antitumor activity in vivo against the 6C3HED lymphosarcoma dosed for 10 days at 270 mg/kg; assay type: functional; details: Mus musculus, 192 h, in the assay text read “8 days” for “10 days”; outline: as §1
[18] = Tested on 6 C3 HED lymphosarcoma and number of drug related deaths/total animals in treatment group was determined at 50 mg/kg dosage administered for 8 days perorally; 3/10; assay type: ADME, organism-based; design: dose 50 mg/kg, route oral; details: mouse, in vivo, po, 192 h
[19] = Tested on CA-755 mammary adenocarcinoma and percent inhibition was determined at 150 mg/kg dosage administered for 10 days intraperitoneally.; assay type: functional; details: Mus musculus, CA-755, po, 240 h; in the assay text read “orally” for “intraperitoneally”; outline: as §1
[20] = Tested on X-5563 multiple myeloma and percent inhibition was determined at 100 mg/kg dosage administered for 10 days intraperitoneally.; assay type: functional; details: Mus musculus, X5563, ip, 240 h, route intraperitoneal; outline: as §1
[21] = Tested on CA-755 mammary adenocarcinoma and percent inhibition was determined at 50 mg/kg dosage administered for 10 days intraperitoneally.; assay type: functional; details: Mus musculus, CA-755, ip, 240 h, route intraperitoneal; outline: as §1
[22] = Tested on 6 C3 HED lymphosarcoma and number of drug related deaths/total animals in treatment group was determined at 200 mg/kg dosage administered for 8 days perorally; 1/10; assay type: ADME, organism-based; design: dose 200 mg/kg, route oral; details: mouse, in vivo, po, 192 h
[23] = Tested on 6C3HED lymphosarcoma and percent inhibition was determined at 100 mg/kg dosage administered for 8 days intraperitoneally; assay type: functional; details: Mus musculus, ip, 192 h, route intraperitoneal; outline: as §1
[24] = Tested on CA-755 mammary adenocarcinoma and percent inhibition was determined at 100 mg/kg dosage administered for 10 days intraperitoneally.; assay type: functional; details: Mus musculus, CA-755, ip, 240 h, route intraperitoneal; outline: as §1
[25] = Tested on 6 C3 HED lymphosarcoma and number of drug related deaths/total animals in treatment group was determined at 100 mg/kg dosage administered for 8 days intraperitoneally; 0/10; assay type: ADME, organism-based; design: dose 100 mg/kg, route intraperitoneal; details: mouse, in vivo, ip, 192 h
[26] = Tested on X-5563 multiple myeloma and number of drug related deaths/total animals in treatment group was determined at 100 mg/kg dosage administered for 10 days intraperitoneally; 1/7; assay type: ADME, organism-based; design: dose 100 mg/kg, route intraperitoneal; details: mouse, in vivo, ip, 240 h
[27] = tested on: B16; assay: Antitumor activity in vivo and the activity was determined as percent increase in life span determined against B-16-melanoma (ascites) cell lines; assay type: functional, Mus musculus; outline: as §2
[28] = Tested on X-5563 multiple myeloma and number of drug related deaths/total animals in treatment group was determined at 150 mg/kg dosage administered for 10 days orally; 3/10; details: mouse, in vivo, po, 240 h
[29] = Tested on 6C3HED lymphosarcoma and percent inhibition was determined at 200 mg/kg dosage administered for 8 days intraperitoneally; assay type: functional; details: Mus musculus, po, 192 h, in the assay text read “orally” for “intraperitoneally”; outline: as §1
[30] = tested on: B16; assay: Antitumor activity in vivo expressed as percent of inhibition in B-16-melanoma (solid) cell line; assay type: functional, Mus musculus; outline: as §1
[31] = Tested on X-5563 multiple myeloma and percent inhibition was determined at 150 mg/kg dosage administered for 10 days intraperitoneally.; assay type: functional; details: Mus musculus, X5563, po, 240 h; in the assay text read “orally” for “intraperitoneally”; outline: as §1
[32] = tested on: YOSHIDA; assay: as §3; assay type: functional; outline: as §1
[33] = Tested on 6C3HED lymphosarcoma and percent inhibition was determined at 50 mg/kg dosage administered for 8 days intraperitoneally; assay type: functional; details: Mus musculus, po, 192 h, in the assay text read “orally” for “intraperitoneally”; outline: as §1
[34] = Antitumor activity in vivo against the 6C3HED lymphosarcoma dosed for 8 days at 200 mg/kg; details: Mus musculus, 192 h
[35] = Tested on 6C3HED lymphosarcoma and percent inhibition was determined at 200 mg/kg dosage administered for 10 days intraperitoneally; assay type: functional; details: Mus musculus, ip, 240 h, route intraperitoneal; outline: as §1
[36] = Tested on 6 C3 HED lymphosarcoma and number of drug related deaths/total animals in treatment group was determined at 200 mg/kg dosage administered for 10 days intraperitoneally; 1/10; assay type: ADME, organism-based; design: dose 200 mg/kg, route intraperitoneal; details: mouse, in vivo, ip, 240 h
[37] = Antitumor activity in vivo against the 6C3HED lymphosarcoma dosed for 10 days at 225 mg/kg; assay type: functional; details: Mus musculus, 192 h, in the assay text read “8 days” for “10 days”; outline: as §1

Row | Structure (SMILES) | IC50 [1] [µg/mL] | Inhibition [3] [%] | Increase in life-span [4] [%] | Inhibition [5] [%] | Increase in life-span [6] [%] | Inhibition [7] [%] | inhibition in vivo at 300 mg/kg [8] [%] | Inhibition [9] [%] | Inhibition [11] [%] | Inhibition [12] [%] | Inhibition [14] [%] | Inhibition [15] [%] | other results
1 | O=C(Nc1ccc(Cl)cc1)NS(=O)(=O)c1ccc(Cl)cc1 | 19.3 (≈ 55.9 µM) | – | – | – | – | – | – | – | – | – | – | – | inhibition in vivo at 100 mg/kg [2]: 100%
2 | Cc1ccc(S(=O)(=O)NC(=O)Nc2ccc(Cl)cc2)cc1 [LY-181984] | 8.9 (≈ 27.4 µM) | 94 | <50 | <60 | <50 | 100 | 100 | 94 | 100 | 100 | 94 | 100 | Inhibition [10]: 79%; Inhibition [13]: 79%
3 | O=C(NC(=O)c1c(F)cccc1F)Nc1ccc(Cl)cc1 [DIFLUBENZURON] | > 20 | – | – | – | – | – | 6 | – | – | – | – | – | inhibition in vivo at 1600 mg/kg [16]: 33%
4 | O=C(Nc1cccc(C(F)(F)F)c1)NS(=O)(=O)c1ccc([N+](=O)[O-])cc1 | > 20 | – | – | – | – | – | – | – | – | – | – | – | inhibition in vivo at 270 mg/kg [17]: 20%
5 | Cc1ccc(S(=O)(=O)NC(=O)Nc2ccc(C(F)(F)F)cc2)cc1 | 5.3 (≈ 14.8 µM) | 94 | <50 | 79 | <50 | 100 | – | 94 | 100 | 94 | 79 | 94 | Toxic/total [18]: 3; inhibition in vivo at 150 mg/kg [19]: 94%; inhibition in vivo at 100 mg/kg [20]: 64%; inhibition in vivo at 50 mg/kg [21]: 87%; Toxic/total [22]: 1; inhibition in vivo at 100 mg/kg [23]: 81%; inhibition in vivo at 100 mg/kg [24]: 13%; Toxic/total [25]: 0; Toxic/total [26]: 1; Increase in life-span [27]: <50%; Toxic/total [28]: 3; inhibition in vivo at 200 mg/kg [29]: 100%; Inhibition [30]: <60%; inhibition in vivo at 150 mg/kg [31]: 77%; Inhibition [32]: 94%; inhibition in vivo at 50 mg/kg [33]: 84%; inhibition in vivo at 200 mg/kg [34]: 100%; inhibition in vivo at 200 mg/kg [35]: 49%; Toxic/total [36]: 1
6 | O=C(Nc1ccccc1)NS(=O)(=O)c1ccccc1 | > 20 | – | – | – | – | – | – | – | – | – | – | – | inhibition in vivo at 225 mg/kg [37]: 35%
